Screens (PubChem BioAssay)
Shown are actives, neighbours in structure and some others; about 3.4% of the full set was active somewhere.
Cl transport mod = KCC2 (human) Cl- transport modulation; KCC2 cells, thallium flux FluoZin-2 fluorescence; AID 1456; actives 2.2% (n = 190,000); Q9H2X9; B-score of Tl+ flux slope (higher = more flux/activation; lower = inhibition) at 10 µM;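 active = thallium flux slope and its plate-corrected score both differing from the plate sample mean at a set confidence after two filtering rounds, in either direction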;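 note: slope of fluorescence scaled to starting intensity during 10 to 20 s after thallium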
Redox H2O2 prof = compounds producing H2O2 with reducing agent – biochemical, NIH compound library profiling, artefact control for MLSCN library redox annotation, primary screen; actives 0.03% (n = 200,000); activation, % at 10 µM; AID 878; DTT-dependent redox cycling H2O2, phenol red/HRP absorbance; 100% = 100 µM peroxide control, 0% = buffer;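 active = activation of at least 50% relative to the plate's high and low controls in the primary single-dose screen; inactive = activation below 50%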;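 note: compound incubated with DTT at 0.8 mM final as the reducing agent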
MDM2 E3 inh = blocks human Mdm2 ubiquitin ligase activity | actives 0.11% (n = 210,000) | signal enhancement, % at 5 µM | cell-based MDM2 ubiquitination luciferase reporter, 2 h; 0 = plate control, 100 = twice control, blank-subtracted | AID 1230;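 active = signal enhancement of 30% or more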;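 note: luminescence tracks abundance of the self-degrading MDM2-luciferase fusion protein; higher signal means inhibition of MDM2 E3 ligase activity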
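Material: Stable MDM2–luciferase fusion reporter cells | Amount: 2000 cells seeded into each well | Dosing: One concentration, 5 µM, with 0.2% DMSO | Incubation: 4 h cell settling then 2 h compound exposure, 37 °C | Measured by: Luciferase luminescence | Read-out basis: % enhancement relative to plate controls after blank subtraction | Benchmarks: Control and blank well means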
p97 ATPase inh = human p97 ATPase inhibition; P55072; recombinant p97 ATPase, Kinase-Glo ATP luminescence, 3 h; inhibition, % at 8 µM; actives 0.42% (n = 220,000); in the data active = inhibition above about 15%;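 note: 0% = DMSO vehicle and 100% = wells lacking enzyme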
PKD1 kinase inh = blocks activity of human protein kinase D1 | PKD1 kinase fluorescence polarization assay | inhibition, % (concentration not given with the values) | Q15139 | actives 0.056% (n = 200,000); in the data active = inhibition above about 50%
ROMK primary = modulates human ROMK potassium channel activity | P48048 | Tet-inducible ROMK, thallium flux fluorescence; actives lie on both sides | B-score at 10 µM | actives 2% (n = 130,000);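 active = signal ratio slope over the read window, or its plate-corrected B-score, at least 3 SD from the plate mean, either direction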;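 note: B-score of the F/F0 ratio slope over 7 to 12 s after thallium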
KCC2 secondary = KCC2 (human) modulation, secondary assay | shares compounds with Cl transport mod | HEK293-KCC2, thallium flux, FluoZin2 fluorescence; stronger effect = higher value | normalised thallium flux (F/F0 slope) at 10 µM | actives 15% (n = 3,700);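 active = thallium flux slope above the same plate's solvent-only control mean plus 3 SD; inconclusive = the two replicate wells disagree; inactive = no significant difference from solvent-only control wells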
KCC2 bumet counter = thallium flux persisting under bumetanide in KCC2 cells, counter-screen secondary assay. HEK293-KCC2 + bumetanide/ouabain, thallium flux FluoZin2; stronger effect = higher value. actives 49% (n = 3,700). normalized thallium flux at 10 µM. shares compounds with Cl transport mod;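 active = thallium entry rate above the same plate's blocked-transporter control wells by more than 3 SD; inconclusive = the two repeat wells disagree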;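 note: raw slope of fluorescence over initial fluorescence between 10 and 20 s after thallium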
KCC2 sec2 = KCC2 (human) modulation, second secondary assay. shares compounds with Cl transport mod. HEK293-KCC2, thallium flux FluoZin2 fluorescence; actives lie on both sides; F/F0 rise rate, 10–20 s post-thallium. normalized thallium flux at 10 µM. actives 23% (n = 3,700). AID 1715;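 active = thallium flux slope more than 3 SD above or below the plate's solvent-only control mean, mostly below; inconclusive = the two repeat wells disagreed; inactive = no significant shift from solvent-only controls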;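 note: raw slope with 0.1% DMSO as baseline and bumetanide as block control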
HEK293 Tl flux = counter-screen for KCC2 modulators: effect in parental HEK293 cells | thallium flux rate (normalised fluorescence) at 10 µM | thallium flux FluoZin2, ouabain; baseline-ratio fluorescence slope, 10–20 s after thallium | actives 46% (n = 3,700) | AID 1716 | shares compounds with Cl transport mod;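 active = thallium flux rate significantly above the same plate's solvent-only control wells, beyond their mean plus 3 SD; inconclusive = the two replicate wells gave conflicting results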
KCC2 ouabain = modulates human KCC2 on retest with ouabain; actives 48% (n = 3,700); HEK293-KCC2, thallium flux FluoZin2 fluorescence; bidirectional: low = inhibitor, high = activator; shares compounds with Cl transport mod; raw Tl+ flux slope (below DMSO = inhibition, above = activation) at 10 µM;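 active = thallium flux slope beyond 3 SD from same-plate DMSO control mean in most replicates, usually higher, sometimes lower; inconclusive = repeat tests gave conflicting results; inactive = no significant difference from controls in most replicates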;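 note: slope of initial-normalized fluorescence between seconds 10 and 20 after thallium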
HEK counter2 = counter-screen for KCC2 modulators: effect in parental HEK293 cells. shares compounds with Cl transport mod. thallium flux FluoZin-2 fluorescence slope. thallium flux slope at 10 µM. actives 33% (n = 3,700);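 active = thallium flux slope above the same plate's solvent-control mean plus 3 SD in both duplicate wells; inconclusive = duplicate wells that disagreed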;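 note: run without ouabain in cells lacking the KCC2 cotransporter; slope of fluorescence scaled to its starting value between 10 and 20 s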
* marks the source's active call; other numbers are inactive results; ? = inconclusive; · = not tested or not shown.

SMILES	Cl transport mod	Redox H2O2 prof	MDM2 E3 inh	p97 ATPase inh	PKD1 kinase inh	ROMK primary	KCC2 secondary	KCC2 bumet counter	KCC2 sec2	HEK293 Tl flux	KCC2 ouabain	HEK counter2
CCSc1nc(=S)cc(C)[nH]1	46*	·	-8	3	·	·	0.027*	0.052*	?	0.034*	0.043*	0.018*
O=c1cc(-c2ccccc2)nc(SCc2ccc(F)cc2)[nH]1	3.9*	0	-10	12	-5	0.38	0.0065	0.0048	0.027	0.0075	0.018	0.0099
N#CC(C#N)=Cc1cccn1-c1ccc(S(N)(=O)=O)cc1	3	-1	-10	-4	0	0.48	·	·	·	·	·	·
Cc1cccc(NC(=O)C2CCN(S(=O)(=O)c3cccs3)CC2)c1	-1.1	0	-10	-1	-1	-1.7	·	·	·	·	·	·
COc1ccccc1/C=N/NC(=O)c1[nH]c(C)c(C(=O)N/N=C/c2ccccc2OC)c1C	-4	-1	5	-2	-3	-0.7	·	·	·	·	·	·
O=C(Nc1nc2ccc(S(=O)(=O)N3CCCCC3)cc2s1)c1ccncc1	-6.2*	4	0	2	2	·	0.0068	0.0048	0.032	0.0071	0.02	0.0098
CC(C)OCCCn1c(-c2ccc(Br)cc2)c[nH]c1=S	9.5*	-1	-6	-6	2	0.22	0.0094	0.043*	0.036	0.02*	0.04*	0.013*
CCOC(=O)N1CCN(C(=O)CSc2nc3c(c(=O)n2-c2ccccc2OC)SCC3)CC1	·	2	-6	3	0	·	·	·	·	·	·	·
O=C(CNC(=O)c1ccc(S(=O)(=O)N2CCCC2)cc1)N/N=C/c1ccccc1Cl	0.0082	0	2	-3	7	-0.64	·	·	·	·	·	·
CCOc1cc(/C=N/NS(=O)(=O)c2ccc(OC)cc2)ccc1OCCN1CCOCC1	0.39	0	-12	4	6	0.53	·	·	·	·	·	·
CCN(c1ccccc1)S(=O)(=O)c1ccc(OCC(=O)Nc2cc(C)on2)cc1	0.51	2	-7	0	-10	·	·	·	·	·	·	·
O=C(Nc1cccnc1)c1ccc(COc2cc(Cl)ccc2Cl)o1	-5.2*	1	-7	-3	-4	·	0.0063	0.0051	?	0.0081	0.016*	0.0099
Cc1ccc(NC(=O)c2cc([N+](=O)[O-])ccc2N2CCCC2)cc1	-0.89	0	-12	-5	-2	0.64	·	·	·	·	·	·
S=c1[nH]cnc2scc(-c3ccc(Cl)cc3)c12	181*	·	7	7	·	·	0.063*	0.17*	0.058*	?	0.12*	0.062*
CNC(=S)N/N=C(\C)c1ccc(Cl)c(Cl)c1	6.6*	0	-3	5	-5	-0.0074	0.0054	0.032*	0.038	0.018*	0.032*	0.018*
COc1ccccc1C(=O)NNC(=O)c1sccc1-n1cccc1	·	-1	-14	1	-4	0.013	?	0.046*	0.048*	0.04*	0.05*	0.04*
CC(C)Oc1ccc(N2C(=O)c3ccccc3C2=O)cc1	·	0	-9	3	0	1.4	·	·	·	·	·	·
